Where two headings read alike, the source gives them in different places.
Assays:
[1] = Weight gains, feed and water consumption of gavaged rats; type: in vivo, rat
How it was run: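 Rats were housed singly at 18–26 °C, 40–70% RH and 12 h light/dark, with feed and water ad libitum. They were gavaged for 10 days from GD10 with vehicle (1% CMC-Na) or 1000 mg/kg BW/day test compound. Fluid intake was measured every 3 days and feed every 7 days. For dams, adjusted gain = GD20 body weight minus gravid uterus weight and GD10 weight.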

[2] = Body weight and organ weights standardized to body weight; type: in vivo, rat; details: 1000 mg/kg BW/day; for Paired kidney weight standardized to body weight (% ± SEM): group mean
pregnant rats [3] = experiment: Reproductive indices at necropsy; type: in vivo, rat; details: dams
How it was run: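 Time-pregnant rats were gavaged daily for 10 days from GD10 with 1% CMC-Na or 1000 mg/kg BW/day test compound. At necropsy the gravid uterus was removed whole and weighed, and corpora lutea, implants, and early and late deaths were recorded. Groups were compared against both control and the other triazine group.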

fetuses = experiment: Fetal data; type: in vivo, rat; details: dams, 1000 mg/kg BW/day, GD20
How it was run: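 Dams were dosed by gavage (1000 mg/kg BW/day or 1% CMC-Na vehicle) for 10 days from GD10. At GD20 necropsy, the gravid uterus was removed whole and weighed. Each viable fetus was recorded for uterine position, sex, weight, crown-rump length and external abnormalities. Runts were defined as below 70% of the control litter average weight by gender.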

kidney = experiment: Kidney wet-mount analysis for renal crystals; type: in vivo, rat
How it was run: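 After 10 days of gavage at 1000 mg/kg BW/day, a thin fresh renal slice spanning cortex and medulla was weighed. It was compressed between two slides with a coverslip and examined fresh by light microscopy. Crystals were ranked on a subjective 0–5 scale; some views used polarised light.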

[4] = Serum chemistry, renal function; type: in vivo, rat; details: for Blood urea nitrogen (mean ± SEM) / Creatinine (mean ± SEM) / Uric acid (mean ± SEM): serum
How it was run: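 Serum was taken from pregnant and non-pregnant rats after 10 days of gavage with vehicle or 1000 mg/kg BW/day test compound. Samples were brought to room temperature. BUN, creatinine and uric acid were measured on a benchtop veterinary chemistry analyser. Results were compared with control and the other treated group.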

[5] = Serum triazine analysis by LC-MS/MS; type: in vivo; details: pregnant female rats, individual rat; label = dose group; LOD 0.4 μg/mL
How it was run: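 Serum was collected from each rat after 10 daily gavages of 1000 mg/kg BW/day test compound or vehicle. Melamine and cyanuric acid were quantified by a previously published LC-MS/MS method, validated with pre-spiked serum samples at several fortification levels. Natural-log serum concentrations were compared between pregnant and non-pregnant rats by two-sided t-test (p ≤ 0.05).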

[6] = Amniotic fluid triazine analysis by LC-MS/MS; type: in vivo, rat; details: pregnant female rats, pooled by dam; label = dose group; LOD 0.4 μg/mL
How it was run: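 Amniotic fluid came from GD20 dams gavaged for 10 days with vehicle or 1000 mg/kg BW/day test compound. Melamine and cyanuric acid were measured by a previously published LC-MS/MS method, validated with pre-spiked amniotic fluid. Serum-to-amniotic fluid Pearson correlations were run only on rats with both samples (p ≤ 0.05).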

[7] = Formalin, ethanol and freezing effects on renal crystals; set-up: species or system rat
How it was run: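 Fresh kidney wet-mounts with crystal rank 4–5 were flooded with 10% neutral buffered formalin and photographed repeatedly. Times were 0, 1, 2, 3 and 24 h for melamine-exposed kidney and 0, 10, 20, 30 min and 1 h for cyanuric acid-exposed kidney. Sections in 100% ethanol were checked daily for up to 6 days. Frozen tissue, either freeze–thawed or held at −70 °C, was cut into 6 μm cryosections, unstained or unfixed H&E.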

kidney and bladder = experiment: Histopathology of kidney and bladder; type: in vivo, rat
rats = experiment: Clinical observations and survival; type: in vivo, rat; details: 1000 mg/kg BW/day
How it was run: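 Female rats, time-pregnant or non-pregnant, were weight-stratified and randomised from GD10. They were gavaged each morning for 10 days with 1% CMC-Na vehicle or 1000 mg/kg BW/day test compound at 1 mL/100 g (n = 11/group; pregnant high-triazine group n = 13). Observations were made at least twice on day 1, then at least daily, covering skin, fur, eyes, mucosa, autonomic/CNS signs and behaviour. Animals removed early were counted as deaths.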

[8] = oral, female rats; ref Jacob et al., 2012; cited from earlier work
ABCB1 = details: MDCK cells; ref Partanen et al. (2012); cited from earlier work
ABCC2 = details: MDCK cells; ref Partanen et al. (2012); cited from earlier work
ABCG2 = details: MDCK cells; ref Partanen et al. (2012); cited from earlier work
[9] = pregnant rats, ref Jingbin et al. (2010), cited from earlier work
pregnant rats [10] = details: F344 rats, MEL in feed; ref Melnick et al. (1984); cited from earlier work
[11] = not pregnant rats, 1000 mg/kg BW/day
[12] = pregnant rats, 1000 mg/kg BW/day
[13] = 1000 mg/kg BW/day, necropsy GD20
[14] = kidney, H&E, pregnant and non-pregnant

With `Nc1nc(N)nc(N)n1` [MEL, melamine] the “Total feed consumption (g ± SEM)” value [1, 11] was 112.3 ± 9.2^^ g, the “Total water consumption (g ± SEM)” value [1, 11] was 295.1 ± 21.9 g and the “Total bw gain (g ± SEM)” value ([1]; not pregnant rats, 1000 mg/kg BW/day gavage 10 days, brackets indicate negative) was “(9.1) ± 6.5^^ g”. For the same molecule, the “Total feed consumption (g ± SEM)” value [1, 12] was 122.2 ± 11.0^^ g, the “Total water consumption (g ± SEM)” value [1, 12] was 391.8 ± 43.6 g and the “Total bw gain (g ± SEM)” value ([1]; pregnant rats, 1000 mg/kg BW/day gavage GD10-20) was 5.7 ± 14.9^^ g. For the same molecule, the “Adjusted weight gain (g ± SEM)” value ([1]; pregnant rats, GD20 body weight minus gravid uterus weight and GD10 weight, brackets indicate negative, 1000 mg/kg BW/day) was “(32.0) ± 14.6^^ g”, the “GD20 Body weight (g ± SEM)” value ([2]; not pregnant rats) was 211.3 ± 6.3 g and the “Heart weight standardized to body weight (% ± SEM)” value ([2]; not pregnant rats) was 0.43 ± 0.02 %. The “Left kidney weight standardized to body weight (% ± SEM)” value ([2]; not pregnant rats) was 0.65 ± 0.06%, the “Liver weight standardized to body weight (% ± SEM)” value ([2]; not pregnant rats) was 3.70 ± 0.14% and the “Right kidney weight standardized to body weight (% ± SEM)” value ([2]; not pregnant rats) was 0.68 ± 0.08^^ %. For the same molecule, the “Spleen weight standardized to body weight (% ± SEM)” value ([2]; not pregnant rats) was 0.26 ± 0.02%, the “Paired kidney weight standardized to body weight (% ± SEM)” value ([2]; not pregnant rats) was 1.33 ± 0.13^^ % and the “GD20 Body weight (g ± SEM)” value ([2]; pregnant rats) was 247.6 ± 11.5 g. The “Heart weight standardized to body weight (% ± SEM)” value ([2]; pregnant rats) was 0.37 ± 0.03^^ %, the “Left kidney weight standardized to body weight (% ± SEM)” value ([2]; pregnant rats) was 0.52 ± 0.05% and the “Liver weight standardized to body weight (% ± SEM)” value ([2]; pregnant rats) was 3.64 ± 0.08%. The “Right kidney weight standardized to body weight (% ± SEM)” value ([2]; pregnant rats) was 0.56 ± 0.05^^ %, the “Spleen weight standardized to body weight (% ± SEM)” value ([2]; pregnant rats) was 0.16 ± 0.03% and the “Paired kidney weight standardized to body weight (% ± SEM)” value ([2]; pregnant rats) was 1.09 ± 0.10^^ %. For the same molecule, the “No. corpea lutea (mean ± SEM)” value (pregnant rats [3]; 1000 mg/kg BW/day gavage GD10-20, necropsy GD20) was 15.1 ± 0.4, the “Early and late deaths (mean% of implants ± SEM)” value (pregnant rats [3]; [13]) was 60.3 ± 14.2^^ % of implants and the “Early deaths (mean% of implants ± SEM)” value (pregnant rats [3]; [13]) was 28.8 ± 12.5^@ % of implants. For the same molecule, the “Implant efficiency (mean% ± SEM)” value (pregnant rats [3]; [13]) was 88.0 ± 3.6%, the “Late deaths (mean% of implants ± SEM)” value (pregnant rats [3]; [13]) was 31.6 ± 13.1 % of implants and the “No. fetuses alive (mean ± SEM)” value (pregnant rats [3]; [13]) was 5.5 ± 2.0. The “No. implants (mean ± SEM)” value (pregnant rats [3]; [13]) was 13.3 ± 0.6, the “Percent alive both genders (mean% ± SEM)” value (pregnant rats [3]; [13]) was 39.7 ± 14.2% and the “Percent live females (mean% ± SEM)” value (pregnant rats [3]; [13]) was 40.7 ± 3.8%. For the same molecule, the “Average crown rump length (mean cm ± SEM)” value (fetuses) was 3.62 ± 0.23^^ cm, the “Average fetal body weight (g ± SEM)” value (fetuses) was 2.85 ± 0.48^^ g and the “Litter size (mean ± SEM)” value (fetuses) was 5.5 ± 2.0^^. The “Number of rats with non-pigmented pyramidal uroliths adjacent to the papilla” value (kidney; 1000 mg/kg BW/day) was 4, the “Treated rats that developed renal crystals (percent)” value (kidney; pregnant and non-pregnant combined, MEL n = 24, CYA n = 22, wet-mount) was 96% and the “Number of treated rats that developed renal crystals” value (kidney; pregnant and non-pregnant combined, MEL of 24, CYA of 22, wet-mount) was 23. The “Effect on uric acid serum levels versus control rats” value ([4]; 1000 mg/kg BW/day) was “did not appear to have an effect”, the “Blood urea nitrogen (mean ± SEM)” value [4, 11] was 62.45 ± 17.32^^ mg/dL and the “Creatinine (mean ± SEM)” value [4, 11] was 1.28 ± 0.27^^ mg/dL. The “Uric acid (mean ± SEM)” value [4, 11] was 4.18 ± 0.29 mg/dL, the “Mean creatinine of all treated rats” value ([4]; pregnant and non-pregnant pooled) was 1.4 mg/dL and the “Mean BUN of all treated rats” value ([4]; pregnant and non-pregnant pooled, all but one had crystals) was 69 mg/dL. For the same molecule, the “BUN and creatinine levels, elevation over control and CYA group levels” value ([4]; pregnant and non-pregnant rats) was 2–4 times, the “Blood urea nitrogen (mean ± SEM)” value [4, 12] was 78.25 ± 18.41^^ mg/dL and the “Creatinine (mean ± SEM)” value [4, 12] was 1.45 ± 0.22^^ mg/dL. The “Uric acid (mean ± SEM)” value [4, 12] was 3.45 ± 0.12 mg/dL, the “CYA concentration, Serum” value [5] was “<LOD” and the “CYA concentration, Amniotic Fluid” value [6] was “<LOD”. The “Stability of crystals to freeze–thaw cycles” value ([7]; frozen kidney tissue, CYA stable if held at −70 °C) was “able to withstand freeze–thaw cycles”, the “Period over which crystals progressively dissolve in 100% ethanol” value ([7]; kidney wet-mount sections) was 6 days and the “Time within which crystal presence was greatly reduced in formalin” value ([7]; kidney wet-mount sections) was at most 2 h. The “Number of rats with epithelial necrosis in the bladder” value (kidney and bladder; MEL: pregnant rats, minimal to marked, CYA: 1 pregnant, 2 non-pregnant, mild) was 3, the “Rats with tubular dilation” value (kidney and bladder; [14]) was 92% and the “Rats with tubular necrosis” value (kidney and bladder; [14]) was 100%. The “Animals removed from the study early” value (rats; non-pregnant rats (n = 11)) was 1, the “Maternal health during 10 day dosing period” value (rats; pregnant and non-pregnant rats) was “lost condition” and the “Animals removed from the study early” value (rats; pregnant rats (n = 13)) was 7. For the same molecule, the “Area under the curve (AUC)” value [8] was 1992 ng·h/mL, the Half-life [8] was 1.92 h and the “Substrate for ABC transporter ABCB1” value (ABCB1) was “not a substrate”. The “Substrate for ABC transporter ABCC2” value (ABCC2) was “not a substrate”, the “Substrate for ABC transporter ABCG2” value (ABCG2) was “not a substrate” and the “Detection of melamine in amniotic fluid” value ([9]; 40 mg/kg BW GD13 to GD20) was “did not detect”. For the same molecule, the “Detection of melamine in amniotic fluid” value ([9]; 400 mg/kg BW) was “detected”, the “Amniotic fluid concentration as percent of maternal serum” value [9] was “approximately 17%” and the “Microscopically-observed pathology in the ovaries or uteri” value (pregnant rats [10]) was “did not report any microscopically-observed pathology”.

From paper PMC11421684 (Food and chemical toxicology : an international journal …, 2014)
